Laboratory results published in ChEMBL document CHEMBL1153493, “The marine natural-derived inhibitors of glycogen synthase kinase-3beta phenylmethylene hydantoins: In vitro and in vivo activities and pharmacophore modeling” (Bioorg Med Chem, 2009).
pIC50: −log10 of the molar value.

How the values were obtained:
[1] = biological target: Glycogen synthase kinase-3 beta (Homo sapiens, UniProt P49841); assay: Inhibition of recombinant GSK3-beta by ELISA
[2] = system: Rattus norvegicus; assay: Antihyperglycemic activity in ip dosed Sprague-Dawley rat assessed as increase liver glycogen; assay type: functional, organism-based
Method in brief: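 Female Sprague Dawley rats, six weeks old, about 200 g. Food and water removed 6 h before a single ip injection of 5, 15 or 25 mg/kg as the sodium salt in PBS pH 7.2, 0.5 mL/rat. PBS vehicle control, n=3 per group. Liver homogenized in 5% TCA, glycogen precipitated with ethanol, measured with anthrone at 620 nm. Mean ± SEM.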

Chain of Glycogen synthase kinase-3 beta (P49841 whole entry): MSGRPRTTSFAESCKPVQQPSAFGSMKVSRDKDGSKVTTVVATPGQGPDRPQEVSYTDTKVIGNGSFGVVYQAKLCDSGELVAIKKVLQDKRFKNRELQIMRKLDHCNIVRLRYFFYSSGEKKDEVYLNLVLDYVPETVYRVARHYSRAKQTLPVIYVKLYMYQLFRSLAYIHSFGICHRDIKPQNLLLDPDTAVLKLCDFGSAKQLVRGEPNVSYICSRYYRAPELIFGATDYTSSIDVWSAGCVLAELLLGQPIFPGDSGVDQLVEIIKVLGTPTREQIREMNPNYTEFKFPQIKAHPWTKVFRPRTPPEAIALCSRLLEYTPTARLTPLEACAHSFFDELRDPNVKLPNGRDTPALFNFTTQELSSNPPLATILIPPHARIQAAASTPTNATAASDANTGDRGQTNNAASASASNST

SMILES | pIC50 [1] | Activity [2]
O=C1NC(=O)/C(=C/c2ccc(Cl)cc2)N1 | 4.74 | 
O=C1NC(=O)/C(=C/c2ccc(-c3cccs3)cc2)N1 | 4.87 | 
CCSc1ccc(/C=C2\NC(=O)NC2=O)cc1 | 5.11 | 
O=C1NC(=O)/C(=C/c2ccc(O)cc2)N1 [4-HYDROXYPHENYLMETHYLENE HYDANTOIN] | 4.86 | 
O[C@]12C=C(c3nccc4c3[nH]c3ccccc34)[C@@H]3CCN(CCCC/C=C\CC1)C[C@@]31C[C@@H]3/C=C\CCCCN3[C@H]12 [MANZAMINE A] | 4.91 | 
CSc1ccc(/C=C2\NC(=O)NC2=O)cc1 | 5.16 | 

The next molecules have a higher pIC50 [1] than those just listed; values first:

pIC50 [1] | SMILES | Activity [2]
5.19 | O=C1NC(=O)/C(=C/c2ccc(-c3ccsc3)cc2)N1 | 
5.38 | CCN(CC)c1ccc(/C=C2\NC(=O)NC2=O)cc1 | Dose-dependent effect
